Compound activity (PubChem)
CHO parental Ca: signal in parental CHO cells, OX1R antagonist counter-screen | parental CHO-K1, ATP-induced calcium, Fluo-8 fluorescence | inhibition, % at 5.6 µM | 330,000 tested, 0.63% active | AID 463079;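 active = inhibition above that plate's mean sample inhibition plus 3 SD, cut at about 26% in these data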;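 note: 0% = ATP-challenged DMSO wells and 100% = DMSO wells without ATP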
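Assay system – parental CHO cells · Reagent – ATP stimulus · Detection – intracellular calcium via Fluo-8 no-wash fluorescent dye · Evaluation – percent inhibition of ATP-evoked calcium rise, normalized to controls · Controls – ATP wells versus no-ATP DMSO wells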
OX1R antag-1: antagonists of human orexin 1 receptor (OX1R). OX1R-expressing cells, FRET antagonist read-out. inhibition, % at 6.6 µM. 330,000 tested, 1.8% active; in the data active = inhibition mostly above about 38%, no sharp cut-off; inactive = mostly below about 40%;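 note: 0% = agonist challenge alone and 100% = reference antagonist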
TAAR1 ag: agonists of human TAAR1. Q96RJ0. CHO RD-HGA16 TAAR1, Fluo-8 calcium fluorescence; vehicle wells 0%, saturating PEA agonist 100%. activation, % at 3 µM. 360,000 tested, 0.99% active;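 active = activation above the mean activation of all test compounds in the run plus 3 SD, cut at about 38% in these data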
Target sequence (Q96RJ0 whole entry, looked up): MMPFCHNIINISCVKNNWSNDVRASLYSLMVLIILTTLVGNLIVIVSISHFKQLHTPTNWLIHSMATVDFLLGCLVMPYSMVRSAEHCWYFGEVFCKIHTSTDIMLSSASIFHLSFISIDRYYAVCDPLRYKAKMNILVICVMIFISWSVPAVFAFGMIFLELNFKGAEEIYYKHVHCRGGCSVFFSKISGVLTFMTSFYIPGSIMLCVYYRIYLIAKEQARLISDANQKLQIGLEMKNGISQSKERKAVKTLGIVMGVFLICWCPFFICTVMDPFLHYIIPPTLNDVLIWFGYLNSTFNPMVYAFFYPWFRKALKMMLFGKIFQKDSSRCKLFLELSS
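Benchmarks: low control DMSO, high control PEA (EC100); System: CHO RD-HGA16 cells carrying human TAAR1 plus Gα16; Detection: Fluo-8 fluorescence, 5 s baseline then 140 s kinetic read; Schedule: 17-24 h plating, Fluo-8 75 min 37 °C, 30 min RT; Read-out basis: % activation from peak over basal fluorescence ratio, DMSO-to-PEA scaled.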
OX1R antag-2: human HCRTR1 antagonism | O43613 | CHO/OX1R cells, Fluo-8 calcium fluorescence, orexin A | 330,000 tested, 0.43% active | inhibition, % at 5 µM | AID 434989;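 active = inhibition above its plate's threshold, mean inhibition of all tested compounds on the plate plus 3 SD, cut at about 37% in these data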;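 note: 0% = orexin A challenge wells and 100% = SB-334867-A antagonist wells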
TAAR1 antag: human TAAR1 antagonism | CHO RD-HGA16 TAAR1, Fluo-8 calcium fluorescence, antagonist | inhibition, % at 3 µM | 360,000 tested, 1.5% active | AID 624466;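 active = inhibition above a per-plate cutoff, the mean inhibition of test compounds on that plate plus 3 SD, cut at about 49% in these data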;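 note: 0% = DMSO plus EC80 beta-PEA response and 100% = DMSO alone without agonist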
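Test system: CHO RD-HGA16 cells bearing hTAAR1 | Reagent: β-PEA, EC80 | Compound dosing: 3 µM, single point | Schedule: Dye loading 75 min at 37 °C, then 30 min room temperature | Signal: Calcium fluorescence with Fluo-8 | Evaluation: Percent inhibition of PEA-evoked calcium signal, max/basal emission ratio | Control set: DMSO-only wells and EC80 β-PEA-stimulated wells | Repeats: Singlicate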
GPR7 antagonist: antagonists of human GPR7 (neuropeptides B/W receptor 1); P48145; GPR7-expressing cells, fluorescence antagonist assay; inhibition, % at 4.4 µM; 290,000 tested, 1.1% active; AID 1861; in the data active = inhibition above about 16%, passing the limit was not always enough;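 note: cells stimulated with the agonist NPW; 0% = agonist with vehicle and 100% = vehicle without agonist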
Target sequence (P48145 whole entry, looked up): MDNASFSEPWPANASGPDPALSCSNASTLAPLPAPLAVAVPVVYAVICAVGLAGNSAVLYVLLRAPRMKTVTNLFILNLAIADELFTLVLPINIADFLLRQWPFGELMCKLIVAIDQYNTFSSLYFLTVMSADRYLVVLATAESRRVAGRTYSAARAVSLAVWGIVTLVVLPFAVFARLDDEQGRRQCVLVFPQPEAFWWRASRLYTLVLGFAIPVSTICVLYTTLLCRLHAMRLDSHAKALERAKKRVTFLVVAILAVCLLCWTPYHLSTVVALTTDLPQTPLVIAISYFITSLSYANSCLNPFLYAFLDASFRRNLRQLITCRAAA
TAAR1 ag confirm: human TAAR1 agonism, confirmed. CHO RD-HGA16 TAAR1, Fluo-8 calcium fluorescence; scaled: DMSO 0%, maximal phenethylamine 100%. activation, % at 3 µM. AID 651783. shares compounds with TAAR1 ag. 2,400 tested, 82% active;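 active = activation above a cutoff set at the run's mean compound activation plus 3 SD, cut at about 39% in these data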
Ga16 ag counter: nonselective agonist in parental cells, TAAR1 agonist counter-screen | 2,400 tested, 50% active | shares compounds with TAAR1 ag | activation, % at 3 µM | CHO-Ga16 parental, Fluo-8 calcium fluorescence; normalized to maximal ATP response, DMSO zero | AID 651787;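 active = activation above the run cutoff, the mean activation over all tested wells plus 3 SD, cut at about 12% in these data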;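 note: 0% = DMSO wells and 100% = maximal ATP response on the peak over basal ratio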
TAAR1 desens: TAAR1 response desensitization, agonist counter-screen; shares compounds with TAAR1 ag; CHO RD-HGA16 hTAAR1, Fluo-8 calcium, beta-PEA response inhibition; inhibition, % at 3 µM; 2,400 tested, 46% active;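 active = inhibition above the run cutoff, the mean inhibition of all test compounds plus 3 SD, cut at about 49% in these data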;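 note: beta-PEA stimulus applied at its EC80; loss of beta-PEA calcium signal after compound pretreatment read as receptor desensitization; 0% = DMSO with beta-PEA at EC80 and 100% = DMSO alone without agonist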
Ga16 nonsel ant: counter-screen for TAAR1 agonists: nonselective Ga16 antagonists. inhibition, % at 3 µM. shares compounds with TAAR1 ag. CHO-Ga16 ATP-induced calcium, Fluo-8 fluorescence. AID 651952. 2,400 tested, 39% active;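 active = inhibition above the plate's mean compound inhibition plus 3 SD, computed per plate, cut at about 22% in these data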;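 note: 0% = EC80 ATP with DMSO and 100% = DMSO wells without ATP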
An asterisk follows results filed as active; / = no result shown. Rows were chosen to be rich in hits. Some 4.6% of all compounds tested hit in one or more screens of this group.

SMILES	CHO parental Ca	OX1R antag-1	TAAR1 ag	OX1R antag-2	TAAR1 antag	GPR7 antagonist	TAAR1 ag confirm	Ga16 ag counter	TAAR1 desens	Ga16 nonsel ant
CCOc1ccc(NC(=O)CSc2ncc(-c3ccc(F)cc3)n2Cc2ccco2)cc1	-3	16	-1	12	-28	6	/	/	/	/
CCn1c2ccccc2c2nc3cc(OC)c(OC)cc3nc21	-11	27	11	-3	1	7	/	/	/	/
CCc1ccc2[nH]c(=O)c(CN(Cc3ccco3)S(=O)(=O)c3ccc4c(c3)OCCO4)cc2c1	-9	4	6	-26	13	-11	/	/	/	/
O=[N+]([O-])c1cc(C(F)(F)F)ccc1NCCCN1CCOCC1	-13	26	7	-29	-5	-1	/	/	/	/
CC1=NN(/C(=N\c2nnc(C)s2)Nc2ccccc2)[C@H](c2cccc3ccccc23)S1	-15	15	70*	-28	-6	3	47*	2	0	11
O=C(O)C1CCCCC1C(=O)NCCc1ccccc1 (stereo not given)	-6	0	98*	-12	86*	8	106*	1	92*	10
CCC(C)CN1C(=O)CSCC1(C)C(=O)NC(C)C (stereo not given)	/	/	1	/	-15	/	/	/	/	/
OC(CNCCc1ccccc1)c1ccccc1 (stereo not given)	-11	8	53*	-22	1	10	31	1	12	10
O=C(NC1CCCCC1)C(=S)NCCc1ccccc1	-16	14	58*	-25	33	-14	76*	2	62*	20
CC(=O)Nc1ccc(OCC(O)Cn2c3ccccc3c3ccccc32)cc1 (stereo not given)	-4	12	22	5	-8	7	/	/	/	/
Cc1ccc(NC(=O)N2CCCC(c3ccccc3)C2)cc1 (stereo not given)	-5	-1	49*	-9	21	-6	58*	-1	33	3
O=C(CCc1nnc2ccc(N3CCCC3)nn12)Nc1ccc(F)c(F)c1	-7	9	5	-11	-13	0	/	/	/	/
CCOc1ccc(OCCNC(=O)c2oc3ccccc3c2COC)cc1	-14	10	-2	-6	-2	/	/	/	/	/
COc1cccc(-c2ccc(SCC(=O)c3ccccc3)nn2)c1	4	26	5	-23	26	12	/	/	/	/
Nc1nc(Nc2ccccc2)nc2ccccc12	-25	21	103*	-26	91*	2	95*	7	100*	10
O=C(NNC(=O)c1ccc([N+](=O)[O-])cc1)c1ccc(Br)cc1	-5	15	1	2	-22	-1	/	/	/	/
CCOC(=O)[C@]12CCC=C1N(Cc1ccco1)C(=O)[C@H](CC(=O)NCCc1ccccc1OC)C2	/	/	62*	/	0	/	69*	-1	43	11
COc1ccc(S(=O)(=O)Cc2ccc(C(=O)N3CCc4ccccc4C3)o2)cc1	-11	9	61*	-34	61*	6	92*	23*	76*	12
Cc1ccc(Cl)c2sc(NC(=O)C3=COCCO3)nc12	-14	14	61*	0	11	-1	13	20*	11	13
N=c1c2c(-c3ccccc3)c(-c3ccccc3)n(Cc3ccccc3)c2ncn1CCCn1ccnc1	-31	13	61*	-11	-19	-3	49*	15*	10	13
Cc1ccc2nc(-c3ccccc3)cc(C(=O)N3CCc4ccccc4C3)c2c1	-7	6	72*	-26	17	-4	68*	2	25	20
Cc1ccc(C(=O)Nc2nc(C(N)Cc3ccc(C(F)(F)F)cc3)cs2)cc1 (stereo not given)	/	/	65*	/	44	/	52*	29*	45	43*
CCC1(c2ccccc2)NC(=O)N(CC(=O)Nc2ccccc2N2CCCCC2)C1=O (stereo not given)	-20	13	70*	-26	52*	-1	78*	45*	63*	30*
CC1CCN(c2ccc(NC(=O)Cc3ccccc3)cc2)CC1	32	15	84*	-7	53*	-19	-1	20*	1	13
CC1CCCC/C1=N\NC(=S)NCCc1ccccc1 (stereo not given)	-4	0	57*	-38	-17	3	45*	0	4	1
SMILES	CHO parental Ca	OX1R antag-1	TAAR1 ag	OX1R antag-2	TAAR1 antag	GPR7 antagonist	TAAR1 ag confirm	Ga16 ag counter	TAAR1 desens	Ga16 nonsel ant
CCOc1ccc(-c2ccc(/C=C3/C(=N)N4C=CSC4=NC3=O)o2)c([N+](=O)[O-])c1	-11	8	5	-6	5	-10	/	/	/	/
C/C(=N\NC(=O)C1CC1)c1ccc(OC(F)F)cc1OC(F)F	-10	14	1	-24	-7	-9	/	/	/	/
Cn1c(CN2CCCCC2)nc2cc(NS(=O)(=O)c3ccc(Cl)cc3)ccc21	-12	8	70*	13	9	2	77*	41*	39	23*
O=C(CC1C(=O)NCCN1Cc1cccc(F)c1F)NC1CCCCCC1 (stereo not given)	-23	14	1	-5	-6	2	/	/	/	/
O=C(O)/C=C/C(=O)NCCc1ccccc1	-7	9	118*	-1	80*	17	105*	1	98*	6
CCc1ccc2nc(N(CCCN(C)C)C(=O)c3ccc(S(=O)(=O)N4CCc5ccccc5C4)cc3)sc2c1	-20	2	36	-18	17	7	/	/	/	/
Cc1cc(/C=N/Nc2ccc([N+](=O)[O-])cn2)c(C)n1-c1ccccc1	-7	27	-4	2	40	4	/	/	/	/
CCCCN1C(=O)c2ccc(C(=O)OCC(=O)N3CCN(c4ccccc4)CC3)cc2C1=O	-24	2	2	-26	5	/	/	/	/	/
OCC1(CCc2ccccc2)CCN(Cc2ccc(OC(F)F)cc2)CC1	/	/	11	/	4	-4	/	/	/	/
O=[N+]([O-])c1ccc2nc(-c3ccncc3)[nH]c2c1	-9	17	2	-5	-23	-18	/	/	/	/
Cc1nn(CC(=O)N/N=C/c2cccs2)c(C)c1[N+](=O)[O-]	-5	13	57*	-9	38	-19	80*	6	72*	4
NC(Cc1ccc(F)cc1)c1csc(NC(=O)NC(c2ccccc2)c2ccccc2)n1 (stereo not given)	/	/	56*	/	68*	/	25	23*	35	45*
Cc1cc(C)c(OCC(=O)Nc2nnc(-c3ccco3)o2)c(C)c1	-24	17	-1	-11	-22	-7	/	/	/	/
